Cdc25B block – inhibitors of human Cdc25B phosphatase; 65,000 compounds, 0.1% hits; AID 368; P30305; inhibition, %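 (compounds tested at 10 µM final in the well)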; recombinant Cdc25B, OMFP fluorescence Ex485/Em525; in the data active = inhibition above about 50%
BAP1 block – inhibitors of human BAP1 deubiquitinase; calls only at 20 µM; Q92560; recombinant BAP1, Ub-AMC hydrolysis fluorescence kinetic; active compounds read low; 72,000 compounds, 0.48% hits;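 active = activity remaining at or below 50% of control, provided the compound also passes the data quality filters; inactive = the rest, including low values that fail the filters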
Target sequence (Q92560 whole entry, looked up): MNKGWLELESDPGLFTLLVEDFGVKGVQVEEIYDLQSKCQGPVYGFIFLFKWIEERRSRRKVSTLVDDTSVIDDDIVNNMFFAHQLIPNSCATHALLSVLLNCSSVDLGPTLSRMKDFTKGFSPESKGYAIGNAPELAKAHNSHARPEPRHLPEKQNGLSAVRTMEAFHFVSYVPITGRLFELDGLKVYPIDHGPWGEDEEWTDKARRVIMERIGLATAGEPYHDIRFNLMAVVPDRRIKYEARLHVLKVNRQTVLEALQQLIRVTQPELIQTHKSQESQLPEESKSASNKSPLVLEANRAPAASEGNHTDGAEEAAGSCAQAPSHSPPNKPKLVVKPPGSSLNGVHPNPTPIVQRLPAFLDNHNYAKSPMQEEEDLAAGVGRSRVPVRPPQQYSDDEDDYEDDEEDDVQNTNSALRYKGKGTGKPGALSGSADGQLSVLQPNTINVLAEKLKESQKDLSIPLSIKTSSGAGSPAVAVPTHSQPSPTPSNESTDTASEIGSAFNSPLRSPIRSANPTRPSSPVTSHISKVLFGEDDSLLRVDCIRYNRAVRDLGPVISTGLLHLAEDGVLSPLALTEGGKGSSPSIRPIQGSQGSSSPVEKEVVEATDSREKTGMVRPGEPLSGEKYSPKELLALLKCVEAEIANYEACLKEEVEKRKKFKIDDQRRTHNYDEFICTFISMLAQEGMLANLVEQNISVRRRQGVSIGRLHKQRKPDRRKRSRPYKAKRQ
Hsp90 inh – displaces geldanamycin probe from tumor Hsp90; P07900; NCI-N417 lysate Hsp90, Cy3B-geldanamycin FP displacement; inhibition, % at 30 µM; 64,000 compounds, 0.35% hits; AID 429;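 active = inhibition above 50%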
tolC growth inh – blocks growth of E. coli BW25113 tolC mutant; OD615; growth inhibition, % at 10 µM (by protocol); 65,000 compounds, 2.2% hits;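 active = growth inhibition at or above a cutoff equal to the mean over every tested compound plus 3 SD, cut at about 60% in these data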;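 note: growth measured after 20 h incubation at 37 °C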
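Signal: optical density read at 615 nm; Assay system: E. coli ΔtolC::kan strain BW25113; Times: 20 h incubation with compound, 37 °C; Dosing: 10 µM final, single dose.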
DUSP1 inh – human dual specificity phosphatase 1 inhibition | inhibition, %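 (compounds tested at a single concentration somewhere between 10 and 100 µM)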 | P28562 | recombinant MKP-1, OMFP hydrolysis fluorescence | 65,000 compounds, 0.15% hits;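 active = inhibition above about 50%, limit read from the data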
E coli RNAP – blocks E. coli RNA polymerase transcription; AID 559; P0A8V2; 62,000 compounds, 0.2% hits; inhibition, %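 (tested at 10 µM)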; fluorescence transcription assay; in the data active = inhibition above about 20%
Of the large screens only hits and unclear results are named; the others gave an inactive call. This is a sample that favours compounds with a hit; in the whole collection about 2.9% have one here.

CC(C)C(=O)Nc1ccc(S(=O)(=O)Nc2nccs2)cc1	none (no result: Cdc25B block, Hsp90 inh, tolC growth inh, DUSP1 inh, E coli RNAP)
C=CCn1c(SCC(O)Cn2c3ccccc3c3ccccc32)nnc1-c1ccco1 (stereo not drawn)	tolC growth inh 81 (not shown: BAP1 block)
O=C(CSc1nc2ccccc2c(=O)n1Cc1ccco1)NCc1ccco1	none
Cc1nn(Cc2ccc(Cl)c(Cl)c2)c(C)c1NC(=O)c1noc2c1CCCCC2	none
CCOC(=O)CC(=O)CSc1nc2c(c(C)c1C#N)CCC2	none
CCNc1c2c3c(cccc3n(C)c1=O)C(=O)c1ccccc1-2	none
Cn1c(=O)c(NCCO)c2c3c(cccc31)C(=O)c1ccccc1-2	Hsp90 inh 135
CCOC(=O)c1sc2nc(CC(=O)OC)nc(N3CCN(c4ccccn4)CC3)c2c1C	tolC growth inh 66 (not shown: BAP1 block)
CCOc1ccc(NC(=O)N(C2CCCCC2)C2CCN(C(C)=O)CC2)cc1	Cdc25B block 64
CCOC(=O)C1=C(c2ccccc2)OC(N)=C(C#N)C1C(C)C (stereo not drawn)	E coli RNAP 40
O=C(Nc1ccc(Cl)cc1)c1ccc(Oc2ccccc2)cc1	none (no result: Cdc25B block, Hsp90 inh, tolC growth inh, DUSP1 inh, E coli RNAP)
COCc1nnc(NC(=O)c2ccc(S(=O)(=O)N(C)C3CCCCC3)cc2)o1	tolC growth inh 95
c1ccc2sc(SCc3ccc(-c4nnco4)cc3)nc2c1	Hsp90 inh 91 (not shown: BAP1 block)
CCCCCCc1cc2c(=O)c(-c3ccccc3)coc2cc1OC	none (no result: Cdc25B block, Hsp90 inh, tolC growth inh, DUSP1 inh, E coli RNAP)
O=S(=O)(c1cccc(-c2nnc(-c3ccc(Br)cc3)o2)c1)N1CCCCCC1	none (no result: BAP1 block, Hsp90 inh)
COCc1nnc(NC(=O)c2ccc(S(=O)(=O)N3CCCCCC3)cc2)o1	tolC growth inh 74
Brc1ccc(CSc2nnc(-c3ccccn3)n2Cc2ccco2)cc1	tolC growth inh 98 (no result: BAP1 block, Hsp90 inh)
CCOc1ccc(NC(=O)N(C2CCCCCC2)C2CCN(C(C)=O)CC2)cc1	none
O=C(O)/C=C/c1ccc(O)c(O)c1	Hsp90 inh 53, E coli RNAP 21
Cc1ccccc1Cn1nc(C)c(NC(=O)c2noc3c2CC(C(C)(C)C)CC3)c1C (stereo not drawn)	tolC growth inh 74
O=C(Nc1ccccc1)N(CCCN1CCOCC1)Cc1ccccc1F	none
CCOC(=O)CCSc1nc2c(c(C(F)(F)F)c1C#N)CCC2	tolC growth inh 66 (not shown: BAP1 block)
CCn1c(SCC(=O)N2c3ccccc3Sc3ccccc32)nnc1-c1ccco1	none
Cc1nnc(NC(=O)c2ccc(S(=O)(=O)N3CCCCCC3)cc2)o1	none
c1ccc2c(c1)oc1c(NCCCn3ccnc3)ncnc12	none (no result: E coli RNAP)
COc1ccc(C2=NO[C@@H]3C(=O)N(C4CCCCC4)C(=O)[C@H]23)cc1OC	none
Cc1ccccc1Cn1nc(C)c(NC(=O)c2noc3c2CCc2ccccc2-3)c1C	tolC growth inh 68
O=C(Nc1cccc(Cl)c1)N(CCCN1CCOCC1)Cc1ccccc1F	tolC growth inh 68
COc1cccc(-c2cc(C(=O)Nc3c(C)nn(Cc4ccccc4C)c3C)no2)c1	tolC growth inh 71
Cc1onc(-c2ccccc2Cl)c1C(=O)Nc1ccc(-n2nncc2C(C)(C)C)cc1	Cdc25B block 66
COc1ccc(C2=NO[C@@H]3C(=O)N(c4ccc5c(c4)OCCO5)C(=O)[C@H]23)cc1OC	Hsp90 inh 68
CCOC(=O)C1=C(c2ccccc2)OC(N)=C(C#N)C1c1ccco1 (stereo not drawn)	none
CCn1c2ccccc2c2cc(CN3CCN(C(=O)c4ccco4)CC3)ccc21	none
O=c1c2c3c(sc2nc2n1CCCCC2)CCCCC3	none
Cc1cc(N2CCC(C(=O)Nc3ccc(F)cc3)CC2)nc(-c2ccccc2)n1	tolC growth inh 89
CCOc1ccc(NC(=O)Cn2nnc(-c3ccccc3NC(=O)C3CC3)n2)cc1	E coli RNAP 24
CN(C1CCCCC1)S(=O)(=O)c1ccc(NC(=O)c2ccc(Br)o2)cc1	tolC growth inh 70
c1ccc(-c2oc3ncnc(NCCN4CCOCC4)c3c2-c2ccccc2)cc1	tolC growth inh 65
CC1=C(C)CC2C(=O)N(c3ccc(F)cc3)C(=O)C2C1 (stereo not drawn)	none (no result: Cdc25B block, Hsp90 inh, tolC growth inh, DUSP1 inh, E coli RNAP)
O=S(=O)(c1cccc(-c2nnco2)c1)N1CCCC1	Hsp90 inh 91
Cc1ccc(C)n1-n1c(C)nc2sc3c(c2c1=O)CCCCC3	tolC growth inh 67
Cc1nn(Cc2ccc(Cl)cc2)c(C)c1NC(=O)c1noc2c1CCCCC2	tolC growth inh 84
Cc1ccc2oc(-c3cccc(NC(=O)c4ccccc4F)c3C)nc2c1	none (no result: Cdc25B block, Hsp90 inh, tolC growth inh, DUSP1 inh, E coli RNAP)
c1ccc(CSc2nnc(-c3cccs3)n2Cc2ccco2)cc1	tolC growth inh 96 (not shown: BAP1 block)
COc1cccc(OCC(=O)N(Cc2nc(-c3ccc(Cl)cc3)no2)C(C)C)c1	tolC growth inh 63
CCOC(=O)c1c(NC(=O)c2ccc(Cl)cc2)sc2c1CCC2	none (no result: Cdc25B block, Hsp90 inh, tolC growth inh, DUSP1 inh, E coli RNAP)
COc1ccc(C2CC(=O)C3=C(C2)Nc2ncnn2C3c2ccccc2)cc1 (stereo not drawn)	Hsp90 inh 91
COCCN(CCOC)S(=O)(=O)c1ccc(C(=O)Nc2nnc(C)o2)cc1	none
O=C(CSc1nnc(Cc2cccs2)n1Cc1ccco1)Nc1ccc(Cl)cc1Cl	tolC growth inh 95
COc1ccccc1Nc1nc(-c2cccs2)cs1	none
COC(=O)C1=C(C)N(C)C(C)=C(C(=O)OC)C1c1ccc(OC)cc1OC	none (no result: Cdc25B block, Hsp90 inh, tolC growth inh, DUSP1 inh, E coli RNAP)
CCOc1ccc(C(=O)Nc2c[nH]c(=O)[nH]c2=O)cc1	none (no result: Cdc25B block, Hsp90 inh, tolC growth inh, DUSP1 inh, E coli RNAP)
O=C(CSc1nnc(Cc2ccccc2)n1Cc1ccco1)NC12CC3CC(CC(C3)C1)C2	tolC growth inh 83
CCOc1cccc(N2C(=O)CC(N3CCN(C)CC3)C2=O)c1 (stereo not drawn)	none (no result: Cdc25B block, Hsp90 inh, tolC growth inh, DUSP1 inh, E coli RNAP)
c1ccc(-c2oc3ncnc(NCCCn4ccnc4)c3c2-c2ccccc2)cc1	tolC growth inh 98
Cc1c(Cl)cccc1-c1ccc(C(=O)Nc2cccc3nsnc23)o1	none (no result: Cdc25B block, Hsp90 inh, tolC growth inh, DUSP1 inh, E coli RNAP)
CCC(C)NCCNc1cc(OC)cc2cccnc12 (stereo not drawn)	Hsp90 inh 127 (no result: Cdc25B block, BAP1 block, tolC growth inh, DUSP1 inh, E coli RNAP)
CN(Cc1ccccc1)C(=O)CSc1nc2ccccc2c(=O)n1Cc1ccco1	tolC growth inh 67
COc1cc(NCCN(CC(C)C)CC(C)C)c2ncccc2c1	none (no result: Cdc25B block, BAP1 block, tolC growth inh, DUSP1 inh, E coli RNAP)
O=C(CSc1nnc(Cc2cccs2)n1Cc1ccco1)Nc1ccc(Br)cc1	tolC growth inh 100
Cn1c(SCC(=O)N2c3ccccc3Sc3ccc(Cl)cc32)nnc1-c1ccco1	tolC growth inh 65
CCOC(=O)c1c(C)n(C)c2ccc(OCC(O)Cn3nc(C)c(Br)c3C)cc12 (stereo not drawn)	tolC growth inh 88 (no result: E coli RNAP)
Cc1[nH]c2c([N+](=O)[O-])cccc2c1-c1ccccc1	none (no result: Cdc25B block, Hsp90 inh, tolC growth inh, DUSP1 inh, E coli RNAP)
CCn1c2ccccc2c2cc(NC(=O)c3ccco3)ccc21	tolC growth inh 87
CC1CCc2nc(NC(=O)c3ccc(S(=O)(=O)N(C)c4ccccc4)cc3)sc2C1 (stereo not drawn)	none (no result: Cdc25B block, Hsp90 inh, tolC growth inh, DUSP1 inh, E coli RNAP)
Cc1nnc(NC(=O)c2ccc(S(=O)(=O)N(C)Cc3ccccc3)cc2)o1	tolC growth inh 74
COc1ccc(OC)c(Nc2nc(-c3cccs3)cs2)c1	tolC growth inh 61

Screens as filed in PubChem.
